Screens as filed in PubChem.
RGS4 pot = potentiators or activators of RGS4; B-score at 10 µM; 310,000 tested, 0.92% active; HEK293 M3R/inducible RGS4, carbachol calcium flux Fluo4; hits give low values; AID 463111;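 active = B-score of the integrated calcium signal more than 4 SD below the library mean, with starting fluorescence not abnormally high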;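 note: negative B-score means reduced calcium response which marks RGS4 activation or potentiation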
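Material: Inducible-RGS4 HEK293 cells carrying M3 receptor; also added: carbachol at ECmax as muscarinic agonist stimulus; incubation: compound preincubation 20 min at room temperature before agonist; signal: Fluo4-AM (2 µM) calcium-flux fluorescence, kinetic read; measure: integrated calcium ratio converted to B score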
MrgX1 PAM = allosterically activates human MrgX1 receptor signaling; Q96LB2; MrgX1-HEK293, Fluo-4 calcium flux, FDSS; hits give high values; B-score at 10 µM; 310,000 tested, 0.63% active; AID 588675;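 active = plate-corrected calcium response at least 3 library SD above typical, normal starting fluorescence, not activating the receptor alone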;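 note: compound read alongside a low EC10 to EC30 dose of BAM8-22 agonist; peak minus trough fluorescence over baseline measured at the second addition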
Target sequence (Q96LB2 whole entry, looked up): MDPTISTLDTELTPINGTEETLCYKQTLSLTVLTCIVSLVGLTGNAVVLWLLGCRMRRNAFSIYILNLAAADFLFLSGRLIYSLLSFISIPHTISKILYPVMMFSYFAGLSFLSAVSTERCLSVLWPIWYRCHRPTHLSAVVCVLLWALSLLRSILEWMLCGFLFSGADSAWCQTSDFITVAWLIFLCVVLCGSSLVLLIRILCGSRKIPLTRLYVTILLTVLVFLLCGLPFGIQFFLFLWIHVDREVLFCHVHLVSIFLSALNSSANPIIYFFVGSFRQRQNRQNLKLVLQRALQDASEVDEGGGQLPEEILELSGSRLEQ
RGS4 block = human RGS4 inhibition; P49798; HEK293 M3R/RGS4 inducible, Fluo-4 calcium flux; hits give high values; triggered by carbachol at its EC20; B-score at 10 µM; 310,000 tested, 0.45% active;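 active = B-score, a plate-corrected calcium signal, over three deviations above library mean, with baseline fluorescence within five deviations of library mean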;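 note: RGS4 expression induced by doxycycline in cells with stable M3 receptor; B-score is computed from the integrated fluorescence ratio over baseline after carbachol; higher B-score means a larger calcium signal and so more RGS4 inhibition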
Target sequence (P49798 whole entry, looked up): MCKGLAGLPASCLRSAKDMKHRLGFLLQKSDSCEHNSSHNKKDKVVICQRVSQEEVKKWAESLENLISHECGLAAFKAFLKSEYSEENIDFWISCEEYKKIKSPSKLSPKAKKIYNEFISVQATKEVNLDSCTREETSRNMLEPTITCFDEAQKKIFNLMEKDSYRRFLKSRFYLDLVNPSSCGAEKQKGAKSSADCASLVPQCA
MrgX1 antagonist = human MrgX1 receptor antagonism, primary screen. Q96LB2. 310,000 tested, 1.3% active. MRGX1-HEK293 calcium flux, Fluo-4, BAM8-22 antagonism; hits give low values. B-score at 10 µM;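 active = calcium-response B-score plate-corrected more than 3 library SD below zero, starting fluorescence within 5 deviations, no agonist response on first addition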;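 note: peak minus trough fluorescence over baseline after final BAM8-22 challenge near maximal dose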
MrgX1 ag = agonists of human MrgX1 receptor | MrgX1-HEK293 cells, Fluo-4 calcium fluorescence, agonist mode; hits give high values | B-score at 10 µM | Q96LB2 | 310,000 tested, 0.44% active;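 active = calcium response B-score plate-corrected fluorescence ratio at least 3 library SD, with starting fluorescence B-score inside 5 SD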
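System: HEK293 cells stably expressing human MrgX1 receptor; Dosing: test compound in the initial addition of three; Schedule: overnight plating, then 30 min 37 °C plus 30 min room-temperature dye loading; Detection: kinetic calcium dye fluorescence, Fluo-4 NW; Controls: per-plate positive and negative controls for Z′ factor.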
RGS4 act valid = confirmation of RGS4 activators. shares compounds with RGS4 pot. inhibition, % at 10 µM. 1,100 tested, 89% active. HEK293 M3R/RGS4 inducible, carbachol calcium flux Fluo4. AID 602282;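 active = inhibition above 3 SD of the buffer control wells, cut at about 41% in these data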;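 note: signal is the integrated peak-minus-minimum Fluo4 fluorescence over baseline ratio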
M3R Ca counter = RGS4 activator counter-screen hit in non-induced cells | shares compounds with RGS4 pot | HEK293 M3R non-induced RGS4, Fluo4 calcium flux; after carbachol challenge at its EC90 | inhibition, % at 10 µM | 1,100 tested, 82% active | AID 602283;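 active = inhibition exceeding 3 SD of buffer-only control wells, cut at about 26% in these data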;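 note: percent drop in integrated peak-minus-baseline over baseline Fluo4 ratio after carbachol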
Numbers without * were called inactive; i = inactive; x = no result shown. An excerpt weighted towards active compounds, which were near 3.5% of everything screened.

SMILES	RGS4 pot	MrgX1 PAM	RGS4 block	MrgX1 antagonist	MrgX1 ag	RGS4 act valid	M3R Ca counter
CCOC(=O)C1=C(C)NC2=C(C(=O)CCC2)C1c1ccc(N(C)C)cc1 (centres undefined)	i	i	i	i	i	x	x
CCOC(=O)C1(CC2CC2)CCN(Cc2ccc(C(=O)OC)cc2)CC1	-8.7*	i	i	i	i	93*	49*
O=C(Nc1ccccc1)Nc1cc(Cl)cc(Cl)c1	-8.3*	i	i	i	i	62*	84*
COc1cc(CCN2C(=O)c3cccc4cccc(c34)C2=O)c(S(=O)(=O)N2CCC(C)CC2)cc1OC	i	i	i	i	i	x	x
COc1ccc(NS(=O)(=O)c2cccc(NC(=O)c3cnccn3)c2)cc1Br	i	i	i	i	i	x	x
O=C(CCC1CCCN(Cc2cccc3c2OCO3)C1)NCc1ccc(F)c(F)c1 (centres undefined)	-9.4*	i	i	i	i	50*	33*
CCOC(=O)CC(NC(=O)Cc1cccs1)c1ccccc1Cl (centres undefined)	i	i	i	i	i	x	x
CCOC(=O)[C@@H]1[C@H]2COc3cc(OC)ccc3[C@@H]2N2C(=O)N(c3ccc(OC)cc3)C(=O)[C@]12C	i	i	i	i	i	x	x
CSc1ccc(S(=O)(=O)N2CCN(Cc3ccc4c(c3)OCO4)CC2)cc1	-9.9*	i	i	i	i	92*	91*
Cc1c(OCC(=O)N(C)C)ccc2c3c(c(=O)oc12)CCCCC3	-7.9*	i	i	i	i	64*	32*
CC(C)NC(=O)CN1CCN(Cc2nc(C(c3ccccc3)c3ccccc3)no2)CC1	-7.6*	i	i	i	i	92*	58*
CCc1ccc(Nc2n[n+](C)c(-c3ccncc3)s2)cc1	i	i	i	i	i	x	x
Cc1ccc(-c2nnc(COC(=O)c3cccs3)o2)cc1	i	i	i	i	i	x	x
COc1ccc(C(CNc2nc(-c3cccnc3)nc3ccccc23)N(C)C)cc1 (centres undefined)	-9.3*	i	i	i	i	60*	84*
c1ccc(N2CCN(c3cnccn3)CC2)nc1	-8.4*	i	i	i	i	0	0
Cc1ccc(CNC(=O)CSc2nc3c(sc4ccccc43)c(=O)n2CCCN2CCCC2)cc1	-11*	i	i	i	i	94*	97*
CC(=O)N(C)c1ccc(NC(=O)Nc2ccc(Cl)cc2)cc1	-8.3*	i	i	i	i	93*	68*
CCc1ccc(OCC(=O)N2CCN=C2c2ccccc2)cc1	-8.6*	i	i	i	i	0	0
O=C(COC(=O)c1ccccc1[N+](=O)[O-])Nc1cccnc1Cl	i	i	i	i	i	x	x
CN1C(C(=O)NCc2cccc(C(F)(F)F)c2)CC2Cn3c(nc4cc5ccccc5cc43)C21 (centres undefined)	i	i	i	i	i	x	x
COc1cc(C2NCCc3c2[nH]c2ccccc32)ccc1OC(C)C (centres undefined)	i	i	i	i	i	x	x
Cc1ccc(/C=C/C(=O)Nc2ccc(S(=O)(=O)Nc3ncccn3)cc2)cc1	i	i	i	i	i	x	x
c1ccc2c(c1)C(=NCC1CCCO1)NC2=NCC1CCCO1 (centres undefined)	i	i	i	i	i	x	x
CC(C)(C)c1cc(O)c(C(C)(C)C)cc1O	-8.5*	i	i	i	41*	x	x
CCOc1ccc(S(=O)(=O)N2CCC(C(=O)NC3CCCCC3)CC2)cc1	i	i	i	i	i	x	x
SMILES	RGS4 pot	MrgX1 PAM	RGS4 block	MrgX1 antagonist	MrgX1 ag	RGS4 act valid	M3R Ca counter
COc1cc(OC)c(OC)cc1/C=N/NC(=O)CSc1ccccc1F	i	i	i	i	i	x	x
Cc1cccc(N2CCN(C(=O)COc3cc(=O)n(C)c4ccccc34)CC2)c1C	i	i	i	i	i	x	x
CC(=O)Nc1ccc(Br)c2ccccc12	i	i	i	i	i	x	x
Cc1ccc(C23CC4CC(CC(C(=O)NC(C(=O)O)C(C)C)(C4)C2)C3)cc1 (centres undefined)	i	i	i	i	i	x	x
O=C(NCc1ccncc1)c1ccccc1Nc1ccc(SC(F)F)cc1	-8.9*	i	i	i	i	92*	85*
CC(C)C(O)(CC#CCN1CCCC1)c1ccccc1 (centres undefined)	-9.2*	i	i	i	i	92*	44*
CC(C)(C)OC(=O)NC1CC2CCCC(C1)N2Cc1ccccc1 (centres undefined)	-9.7*	x	i	x	x	92*	89*
Cc1cc(N2CCCCC2)n2ncc(-c3ccccc3)c2n1	-8.1*	i	i	i	i	94*	87*
Cc1ccc(NC(=O)Cn2cc3c(n2)CCC(C)C3)cc1 (centres undefined)	i	i	i	i	i	x	x
COc1ccc(C)cc1S(=O)(=O)N1CCC(C(=O)NC2CCCC2)CC1	-8.1*	i	i	i	i	0	0
c1ccc(C(c2ccccc2)c2noc(CN3CCN(CC4CC4)CC3)n2)cc1	-8*	i	i	i	i	93*	78*
CC(C)(O)C#Cc1ccc(CN2CCN(C3CCCCC3)C(CCO)C2)s1 (centres undefined)	-7.8*	i	i	i	i	64*	26*
COc1ccc(-c2csc3ncnc(N4CCN(c5ccccc5O)CC4)c23)cc1	-9.3*	i	i	i	i	0	0
O=C(c1cccs1)N1CCCC(c2nc3c(nnn3Cc3c(Cl)cccc3Cl)c(=O)[nH]2)C1 (centres undefined)	-8.3*	i	i	i	i	52*	84*
COc1ccc(/C=C/CN2CCC(CO)(Cc3ccccc3Cl)CC2)cc1	-9.7*	i	i	i	i	89*	40*
Cc1ccccc1C1c2[nH]c3ccccc3c2CCN1CCCn1cccn1 (centres undefined)	-7.7*	i	i	i	i	93*	91*
O=C(c1cc(-c2cccc(Cl)c2)nc2ccccc12)N1CCN(c2ccccn2)CC1	-8.4*	i	i	i	i	56*	0
[2H]c1c([2H])c([2H])c(C(=O)c2sc(N3CCCCCC3)nc2-c2ccccc2)c([2H])c1[2H]	-8.3*	i	i	i	i	92*	61*
CCOc1c(Cl)cc(CNc2ccc(S(N)(=O)=O)cc2)cc1OC	i	i	i	i	i	x	x
COc1ccc(/C=N/NC(=O)c2ccc(N(C)S(=O)(=O)c3ccccc3)cc2)c(OC)c1	i	i	i	i	i	x	x
COc1ccc(C(=O)NC(=S)N2CCN(c3ccccc3OC)CC2)cc1OC	i	i	i	i	i	x	x
